Laboratory results as given in publication PMC5023007 (Bioorganic & medicinal chemistry, 2016).

What follows are compounds tested against T1, ATX (Homo sapiens, UniProt Q13822) (assay: ATX activity assay with FS-3 substrate). Settings: 10 μM compound, 10 nM ATX, 1 μM FS-3.
Type: biochemical
Summary of the method: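 Purified human FLAG-tagged ATX at 10 nM with 10 µM test compound and 1 µM FS-3 in 50 mM Tris pH 8.0, 30 µM BSA, 1 mM CaCl2, 1 mM MgCl2, 5 mM KCl, 140 mM NaCl. Fluorescence (ex 485/em 520 nm) was read every 2 min for 60 min at 37°C, in triplicate. Signal was normalized to no-ATX (0%) and ATX-without-compound (100%). Interference was checked with 100 nM carboxyfluorescein ± compound.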

FS-3 Inhibition (%) | SMILES
false positive | CC(C)(C)CN(Cc1cccc(CN)c1)C(=O)c1ccc(-c2ccc(F)cc2)nc1 [GRI 792685]

Same assay, conditions: read-out: FS-3 Inhibition (%), 10 μM compound, 10 nM ATX, 1 μM FS-3

inhibition at 10 µM | SMILES
54.1 ± 0.2% | CCCCCCCCCCCCCC(=O)NC(CCC(=O)O)C(=O)O (stereo not shown) [GRI 96880]
48 ± 4.4% | COc1ccc2c(c1)C(NCc1cc(OC)c(OC)cc1N)CCO2 (stereo not shown) [GRI 93694]
65.5 ± 3.2% | O=C(CCCOc1ccc(Cl)cc1Cl)N1CCN(c2ccc([N+](=O)[O-])cc2)CC1 [GRI 392104]

SMILES | inhibition at 10 µM
CC(=O)OC1(C(=O)COC(=O)c2ccco2)CC2CCC3C4C=CC(=O)CC4(C)CCC3C2(C)C1 (stereo not shown) [GRI 519441] | 59.7 ± 1.7%

What follows are compounds tested against T1, ATX (assay: ATX activity assay with pNP-TMP substrate). Settings: read-out: pNP-TMP Inhibition (%).
Type: biochemical
Summary of the method: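 Runs were in triplicate with human FLAG-fusion ATX, purified, at 10 nM, 10 µM test compound and 1 mM pNP-TMP. Buffer was 50 mM Tris pH 8.0 containing 30 µM BSA, 1 mM CaCl2, 1 mM MgCl2, 5 mM KCl and 140 mM NaCl. Absorbance at 405 nm was read every 2 min over 60 min at 37°C. Values were scaled between no-enzyme (0%) and uninhibited enzyme (100%). Interference control used 100 µM para-nitrophenol ± compound.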

inhibition at 10 µM | SMILES
-36.5 ± 6.3% | O=C(O)c1ccc(N2CCN(C(=O)COc3cccc(F)c3)CC2)cc1 [Analog 60, 4-(4-(2-(3-fluorophenoxy)acetyl)piperazin-1-yl)benzoic acid]
-12 ± 6% | O=C(O)c1ccc(N2CCN(C(=O)COc3ccccc3F)CC2)cc1 [Analog 57, 4-(4-(2-(2-fluorophenoxy)acetyl)piperazin-1-yl)benzoic acid]
-11.4 ± 2.6% | O=C(O)c1ccc(N2CCN(C(=O)COc3cccc(C(F)(F)F)c3)CC2)cc1 [Analog 61, 4-(4-(2-(3-(trifluoromethyl)phenoxy)acetyl)piperazin-1-yl)benzoic acid]

Continued, compound first:

SMILES | inhibition at 10 µM
O=C(COc1ccc(F)cc1)N1CCN(c2ccc([N+](=O)[O-])cc2)CC1 [Analog 30, 2-(4-fluorophenoxy)-1-(4-(4-nitrophenyl)piperazin-1-yl)ethanone] | -12.1 ± 1.2%
CC(=O)OC1(C(=O)COC(=O)c2ccco2)CC2CCC3C4C=CC(=O)CC4(C)CCC3C2(C)C1 (stereo not shown) [GRI 519441] | -45.4 ± 2.5%
O=C(COc1ccccc1F)N1CCN(c2ccc([N+](=O)[O-])cc2)CC1 [Analog 24, 2-(2-fluorophenoxy)-1-(4-(4-nitrophenyl)piperazin-1-yl)ethanone] | -22.7 ± 4.2%
O=C(COc1ccc(Cl)cc1Cl)N1CCN(c2ccc([N+](=O)[O-])cc2)CC1 [Analog 32, 2-(2,4-dichlorophenoxy)-1-(4-(4-nitrophenyl)piperazin-1-yl)ethanone] | -14.9 ± 4.7%
O=C(COc1cccc(F)c1)N1CCN(c2ccc([N+](=O)[O-])cc2)CC1 [Analog 27, 2-(3-fluorophenoxy)-1-(4-(4-nitrophenyl)piperazin-1-yl)ethanone] | -14.1 ± 2.3%
O=C(COc1ccccc1Cl)N1CCN(c2ccc([N+](=O)[O-])cc2)CC1 [Analog 23, 2-(2-chlorophenoxy)-1-(4-(4-nitrophenyl)piperazin-1-yl)ethanone] | -11.9 ± 1.3%
O=C(COc1ccccc1F)N1CCN(c2cccc([N+](=O)[O-])c2)CC1 [Analog 13, 2-(2-fluorophenoxy)-1-(4-(3-nitrophenyl)piperazin-1-yl)ethanone] | -14.7 ± 2.9%

These compounds were tested against LPA2 (Homo sapiens, UniProt Q9HBW0) (assay: Calcium mobilization assay, potentiation of LPA effect at LPA2). Settings: supplemental figure.
LPA2, sequence (Q9HBW0 whole entry, species assumed): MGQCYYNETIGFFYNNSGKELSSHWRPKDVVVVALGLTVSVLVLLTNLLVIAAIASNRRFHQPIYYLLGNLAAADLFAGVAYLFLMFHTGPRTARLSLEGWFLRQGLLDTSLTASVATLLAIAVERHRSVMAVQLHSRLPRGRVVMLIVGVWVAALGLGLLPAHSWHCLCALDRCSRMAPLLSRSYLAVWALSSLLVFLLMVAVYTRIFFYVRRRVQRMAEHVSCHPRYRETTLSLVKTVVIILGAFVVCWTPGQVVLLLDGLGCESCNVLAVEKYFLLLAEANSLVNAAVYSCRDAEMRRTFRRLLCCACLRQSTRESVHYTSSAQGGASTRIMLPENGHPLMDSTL
Type: cell-based

SMILES | potentiation of LPA effects at LPA2
O=C(COc1cc(Cl)cc(Cl)c1)N1CCN(c2cccc([N+](=O)[O-])c2)CC1 [Analog 22, 2-(3,5-dichlorophenoxy)-1-(4-(3-nitrophenyl)piperazin-1-yl)ethanone] | modest potentiation of LPA effects at LPA2
